Activity calls are given as the source filed them. The calls are words filed in the database; no cut-off is given here.
Assays:
Type in all cases: cell-based
[1] = target: T1, Protein cereblon/Bromodomain-containing protein 4 (Homo sapiens) (UniProt O60885+Q96SW2); assay: PROTAC activity at BRD4/Cereblon in human LS174T cells assessed as BRD4 protein degradation at 500 nM for 2 hrs by Western blot analysis
Method in brief: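 LS174t cells exposed 2 h to PROTAC; for washout, medium replaced and cells collected 22 h later. BRD4 by immunoblot (15 µg lysate, 10% SDS-PAGE, anti-BRD4 1:1,000 overnight at 4 °C, GAPDH/β-actin control).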

[2] = target: T1, Protein cereblon/Bromodomain-containing protein 4 (Homo sapiens); assay: PROTAC activity at BRD4/Cereblon in human LS174T cells assessed as BRD4 protein degradation at 250 to 500 nM pretreated with thalidomide for 4 hrs by Western blot analysis; settings: dose 250-500 nM
[3] = target: T1, Protein cereblon/Bromodomain-containing protein 4 (Homo sapiens); assay: PROTAC activity at BRD4/Cereblon in human LS174T cells assessed as decrease in MYC protein expression at […] for 24 hrs by Western blot analysis
Method in brief: (§1)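 Cells treated 24 h across 1 nM–10 µM range (fibroblasts at 500/1000 nM). Immunoblot: RIPA lysate with 2.5 mmol/l DTT, 15 µg per lane on 10% SDS-PAGE, nitrocellulose, 5% milk block 1 h. BRD4 or MYC primary 1:1,000 overnight at 4 °C, HRP secondary 1:10,000 for 60 min; GAPDH/β-actin loading control; ECL detection.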

[4] = target: T1, Protein cereblon/Bromodomain-containing protein 4 (Homo sapiens); assay: PROTAC activity at BRD4/Cereblon in human fibroblast cells assessed as decrease in BRD4 protein degradation at 500 to 1000 nM for 24 hrs by Western blot analysis; settings: dose 500-1000 nM; method in brief: as §1
[5] = target: T1, Protein cereblon/Bromodomain-containing protein 4 (Homo sapiens); assay: PROTAC activity at BRD4/Cereblon in human DLD-1 cells assessed as decrease in BRD4 protein degradation at 5 to 10 uM for 24 hrs by Western blot analysis; settings: dose 5-10 µM
Method in brief: (§2)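 Eight CRC lines exposed 24 h to PROTAC at 5 or 10 µM (stocks 2 mM in DMSO, diluted in PBS or medium). Lysis in RIPA with protease/phosphatase inhibitors and 2.5 mmol/l DTT; 15 µg protein on 10% SDS-PAGE, semi-dry transfer to nitrocellulose. Anti-BRD4 or anti-MYC at 1:1,000 overnight at 4 °C; GAPDH or β-actin loading control; chemiluminescence.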

[6] = target: T1, Protein cereblon/Bromodomain-containing protein 4 (Homo sapiens); assay: PROTAC activity at BRD4/Cereblon in human HCT116 p53+/+ cells assessed as decrease in MYC protein expression at 5 to 10 uM for 24 hrs by Western blot analysis; settings: HCT-116, dose 5-10 µM; method in brief: as §2
[7] = target: T1, Protein cereblon/Bromodomain-containing protein 4 (Homo sapiens); assay: PROTAC activity at BRD4/Cereblon in human HT-29 cells assessed as decrease in MYC protein expression at 5 to 10 uM for 24 hrs by Western blot analysis; settings: dose 5-10 µM; method in brief: as §2
[8] = target: T2, von Hippel-Lindau disease tumor suppressor/Bromodomain-containing protein 4 (Homo sapiens) (UniProt O60885+P40337); assay: PROTAC activity at BRD4/VHL E3 ligase in human LS174T cells assessed as BRD4 mRNA level at 500 to 1000 nM for 24 hrs by RT-qPCR analysis; settings: dose 500-1000 nM
T2 sequence (P40337 whole entry, looked up, other chains not shown): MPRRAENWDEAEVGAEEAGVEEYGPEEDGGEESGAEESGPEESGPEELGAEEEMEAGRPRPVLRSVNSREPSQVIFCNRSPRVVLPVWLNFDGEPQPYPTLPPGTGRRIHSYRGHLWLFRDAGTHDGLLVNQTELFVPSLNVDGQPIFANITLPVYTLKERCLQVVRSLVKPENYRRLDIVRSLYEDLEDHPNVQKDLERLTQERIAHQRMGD
Method in brief: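 LS174t cells were treated for 24 h, then total RNA was Trizol-extracted from 10^6 cells and integrity-checked. 0.7 µg RNA was reverse transcribed and SYBR-type qPCR run for 40 cycles (95 °C 15 s, 60 °C 60 s), with melt-curve control. MYC or BRD4 mRNA was normalised to PPIA and ACTB by the ΔΔCq method. Experiments were run at least three times; mean ± SD.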

[9] = target: T2, von Hippel-Lindau disease tumor suppressor/Bromodomain-containing protein 4 (Homo sapiens); assay: PROTAC activity at BRD4/VHL E3 ligase in human fibroblast cells assessed as decrease in BRD4 protein degradation at 100 to 250 nM for 24 hrs by Western blot analysis; settings: dose 100-250 nM
Method in brief: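 Normal human dermal fibroblasts in 10% FCS medium were treated with 100 or 250 nM PROTAC. BRD4 and MYC protein were assessed by western blot (15 µg RIPA lysate, 10% SDS-PAGE, primary 1:1,000 overnight at 4 °C), with GAPDH/β-actin as loading control.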

[10] = target: T2, von Hippel-Lindau disease tumor suppressor/Bromodomain-containing protein 4 (Homo sapiens); assay: PROTAC activity at BRD4/VHL E3 ligase in human COLO 320 cells assessed as decrease in BRD4 protein degradation at 5 to 10 uM for 24 hrs by Western blot analysis; settings: dose 5-10 µM; method in brief: as §2
[11] = target: T2, von Hippel-Lindau disease tumor suppressor/Bromodomain-containing protein 4 (Homo sapiens); assay: PROTAC activity at BRD4/VHL E3 ligase in human Caco-2 cells assessed as decrease in MYC protein expression at 5 to 10 uM for 24 hrs by Western blot analysis; settings: dose 5-10 µM; method in brief: as §2
[12] = target: T2, von Hippel-Lindau disease tumor suppressor/Bromodomain-containing protein 4 (Homo sapiens); assay: PROTAC activity at BRD4/VHL E3 ligase in human LS174T cells assessed as decrease in MYC protein expression at 5 to 10 uM for 24 hrs by Western blot analysis; settings: dose 5-10 µM
Method in brief: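 Eight CRC lines, including LS174t (RPMI 1640) and SW480 (DMEM/HamsF12), all with 10% FCS, were treated with PROTAC at 5 and 10 µM. BRD4 and MYC proteins were detected by immunoblot (RIPA lysate, 15 µg, 10% gel, primary 1:1,000 overnight at 4 °C), with GAPDH/β-actin as loading control.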

[13] = target: T2, von Hippel-Lindau disease tumor suppressor/Bromodomain-containing protein 4 (Homo sapiens); assay: PROTAC activity at BRD4/VHL E3 ligase in human LS174T dbet1 resistant cells assessed as BRD4 protein degradation at 500 to 1000 nM for 24 hrs by Western blot analysis; settings: dose 500-1000 nM
Method in brief: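 Resistant LS174t cells were derived by four months' exposure to rising dBET1 concentrations, with outgrowing cells expanded. Resistant and parental cells were then treated and analysed for BRD4 and MYC protein by western blot (GAPDH/β-actin control) and for MYC mRNA by qPCR normalised to PPIA/ACTB (ΔΔCq).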

T1 sequence (Q96SW2 whole entry, looked up, other chains not shown): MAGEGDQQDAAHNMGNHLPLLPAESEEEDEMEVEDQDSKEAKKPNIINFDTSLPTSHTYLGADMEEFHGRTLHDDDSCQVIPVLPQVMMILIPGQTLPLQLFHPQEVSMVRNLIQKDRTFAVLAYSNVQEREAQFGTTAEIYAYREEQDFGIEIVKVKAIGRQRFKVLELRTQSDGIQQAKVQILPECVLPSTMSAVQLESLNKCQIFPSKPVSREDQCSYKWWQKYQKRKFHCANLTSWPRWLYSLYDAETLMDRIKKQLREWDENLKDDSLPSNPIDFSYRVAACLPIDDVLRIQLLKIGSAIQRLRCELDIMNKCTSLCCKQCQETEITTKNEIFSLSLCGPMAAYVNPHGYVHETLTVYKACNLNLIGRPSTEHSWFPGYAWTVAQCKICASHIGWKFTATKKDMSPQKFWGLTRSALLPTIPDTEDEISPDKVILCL

Structure (SMILES)	Activity [1]	Activity [2]	Activity [3]	Activity [4]	Activity [5]	Activity [6]	Activity [7]	Activity [8]	Activity [9]	Activity [10]	Activity [11]	Activity [12]	Activity [13]
Cc1sc2c(c1C)C(c1ccc(Cl)cc1)=N[C@@H](CC(=O)NCCCCNC(=O)COc1cccc3c1C(=O)N(C1CCC(=O)NC1=O)C3=O)c1nnc(C)n1-2 (stereo partly drawn)	Active	inactive	Active	Active	Active	Active	Active						
Cc1ncsc1-c1ccc(CNC(=O)[C@@H]2C[C@@H](O)CN2C(=O)[C@@H](NC(=O)COCCOCCOCCNC(=O)C[C@@H]2N=C(c3ccc(Cl)cc3)c3c(sc(C)c3C)-n3c(C)nnc32)C(C)(C)C)cc1								inactive	Active	Active	Active	Active	Active

Source: ChEMBL document CHEMBL5712087, “Targeting bromodomain-containing protein 4 (BRD4) inhibits MYC expression in colorectal cancer cells” (Neoplasia, 2019)
